Experimental data: ChEMBL document CHEMBL2062410, “Synthesis, characterization and pharmacological study of 4,5-dihydropyrazolines carrying pyrimidine moiety” (2012)

Legend:
Type in all cases: functional
[1] = Free radical scavenging activity assessed as inhibition of DPPH radical generation at 25 ug
Procedure, shortened: (§1)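 Brand-Williams method: 1 mL sample at […] per mL mixed with 2 mL of 0.2 mM methanolic DPPH. Stood 30 min at room temperature, then absorbance read at 517 nm. % scavenging calculated relative to 0.2 mM DPPH control without sample.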

[2] = Free radical scavenging activity assessed as inhibition of DPPH radical generation at 50 ug; procedure, shortened: as §1
[3] = Free radical scavenging activity assessed as inhibition of DPPH radical generation at 100 ug; procedure, shortened: as §1
[4] = Free radical scavenging activity assessed as inhibition of hydroxyl radical generation at 100 ug by Fenton reaction method
[5] = Free radical scavenging activity assessed as inhibition of superoxide anion generation at 100 ug
[6] = Free radical scavenging activity assessed as inhibition of nitric oxide generation at 100 ug
Rattus norvegicus [7] = experiment: Antiinflammatory activity in Wistar albino rat assessed as inhibition of carrageenan-induced paw edema dosed at 20 mg/kg in plantar region of paw administered 30 mins before carrageenan challenge measured 0.5 hrs post carrageenan-induced inflammation
Procedure, shortened: (§2)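 Wistar albino rats of either sex, 180–250 g, fasted 12 h before and during testing. Test compounds at 20 mg/kg given 30 min before carrageenan (0.1 mL of 1% w/v) injected into the plantar paw; diclofenac 20 mg/kg as reference. Paw volume by plethysmography at 30–180 min. % inhibition = (1 − Vt/Vc) × 100 against control edema; mean ± SEM, n = 6.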

Rattus norvegicus [8] = experiment: Antiinflammatory activity in Wistar albino rat assessed as inhibition of carrageenan-induced paw edema dosed at 20 mg/kg in plantar region of paw administered 30 mins before carrageenan challenge measured 1 hr post carrageenan-induced inflammation; procedure, shortened: as §2
Rattus norvegicus [9] = experiment: Antiinflammatory activity in Wistar albino rat assessed as inhibition of carrageenan-induced paw edema dosed at 20 mg/kg in plantar region of paw administered 30 mins before carrageenan challenge measured 1.5 hrs post carrageenan-induced inflammation; procedure, shortened: as §2
Rattus norvegicus [10] = experiment: Antiinflammatory activity in Wistar albino rat assessed as inhibition of carrageenan-induced paw edema dosed at 20 mg/kg in plantar region of paw administered 30 mins before carrageenan challenge measured 2 hrs post carrageenan-induced inflammation; procedure, shortened: as §2
Rattus norvegicus [11] = experiment: Antiinflammatory activity in Wistar albino rat assessed as inhibition of carrageenan-induced paw edema dosed at 20 mg/kg in plantar region of paw administered 30 mins before carrageenan challenge measured 2.5 hrs post carrageenan-induced inflammation; procedure, shortened: as §2
Rattus norvegicus [12] = experiment: Antiinflammatory activity in Wistar albino rat assessed as inhibition of carrageenan-induced paw edema dosed at 20 mg/kg in plantar region of paw administered 30 mins before carrageenan challenge measured 3 hrs post carrageenan-induced inflammation; procedure, shortened: as §2
Mus musculus [13] = experiment: Analgesic activity in Swiss albino mouse assessed as increase in reaction time at 10 mg/kg, ip measured 30 mins post dose by tail immersion method; settings: route intraperitoneal
Procedure, shortened: (§3)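 Tail immersion in Swiss albino mice, 6 per group, heat as pain source. Tail tip dipped in a thermostatic bath held at 55 °C. Basal reaction time noted before treatment. Test compounds at 10 mg/kg i.p., with pentazocine as reference. Reaction time read at 30, 60 and 90 min, given as mean ± SEM with % increase over basal.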

Mus musculus [14] = experiment: Analgesic activity in Swiss albino mouse assessed as increase in reaction time at 10 mg/kg, ip measured 60 mins post dose by tail immersion method; settings: route intraperitoneal; procedure, shortened: as §3
Mus musculus [15] = experiment: Analgesic activity in Swiss albino mouse assessed as increase in reaction time at 10 mg/kg, ip measured 90 mins post dose by tail immersion method; settings: route intraperitoneal; procedure, shortened: as §3

| SMILES | inhibition [1] | inhibition [2] | inhibition [3] | inhibition [4] | inhibition [5] | inhibition [6] | inhibition in vivo at 20 mg/kg (Rattus norvegicus [7]) | inhibition in vivo at 20 mg/kg (Rattus norvegicus [8]) | inhibition in vivo at 20 mg/kg (Rattus norvegicus [9]) | inhibition in vivo at 20 mg/kg (Rattus norvegicus [10]) | inhibition in vivo at 20 mg/kg (Rattus norvegicus [11]) | inhibition in vivo at 20 mg/kg (Rattus norvegicus [12]) | Activity (Mus musculus [13]) | Activity (Mus musculus [14]) | Activity (Mus musculus [15]) |
| --- | --- | --- | --- | --- | --- | --- | --- | --- | --- | --- | --- | --- | --- | --- | --- |
| Clc1ccc([C@H]2CC(c3ccccc3)=NN2c2ncc(Br)cn2)cc1 | 60.1% | 78.1% | 93.5% | 87.9% | 60% | 43.3% | 61% | 70% | 71% | 76% | 72% | 78% | 29.71% | 72.16% | 78.31% |
| Clc1ccc(C2=NN(c3ncc(Br)cn3)[C@@H](c3ccccc3)C2)cc1 | 62.7% | 76.5% | 90.5% | 82.6% | 42.6% | 39.1% | 60% | 71% | 71% | 73% | 70% | 75% | 37.62% | 70.79% | 84.65% |
| Cc1ccc([C@H]2CC(c3ccccc3)=NN2c2ncc(Br)cn2)cc1 | 67.5% | 79.2% | 94.1% | 89.1% | 59.1% | 56.1% | 63% | 68% | 71% | 69% | 72% | 79% | 16.51% | 73.66% | 65.63% |
| Cc1ccc([C@H]2CC(c3ccc(Cl)cc3)=NN2c2ncc(Br)cn2)cc1 | 54.4% | 71.8% | 80% | 63.2% | 43.8% | 38.1% | – | – | – | – | – | – | – | – | – |
| Cc1cc(C(C)(C)C)c(O)c(C(C)(C)C)c1 | 65.9% | 79.4% | 93.2% | 87% | 64% | 43.2% | – | – | – | – | – | – | – | – | – |
| Brc1ccc(C2=NN(c3ncc(Br)cn3)[C@@H](c3ccc(Br)cc3)C2)cc1 | 51.5% | 69.7% | 78.2% | 71.4% | 52.5% | 23.8% | – | – | – | – | – | – | – | – | – |
| O=[N+]([O-])c1ccc([C@H]2CC(c3ccccc3)=NN2c2ncc(Br)cn2)cc1 | 54.5% | 64.7% | 75.6% | 79.2% | 42.2% | 32.1% | – | – | – | – | – | – | – | – | – |
| O=C(O)Cc1ccccc1Nc1c(Cl)cccc1Cl [DICLOFENAC] | – | – | – | – | – | – | 61% | 69% | 67% | 78% | 71% | 80% | – | – | – |
| Clc1ccc(C2=NN(c3ncc(Br)cn3)[C@@H](c3ccc(Br)cc3)C2)cc1 | 52.2% | 67.3% | 78.5% | 70.6% | 24.6% | 38.1% | – | – | – | – | – | – | – | – | – |
| Clc1ccc(C2=NN(c3ncc(Br)cn3)[C@@H](c3ccc(Cl)cc3)C2)cc1 | 54.5% | 69.2% | 78.3% | 69.4% | 38.6% | 31.4% | – | – | – | – | – | – | – | – | – |
| COc1ccc([C@H]2CC(c3ccc(Cl)cc3)=NN2c2ncc(Br)cn2)cc1 | 68.5% | 79.4% | 89.8% | 81.6% | 58.7% | 46.2% | 58% | 62% | 64% | 70% | 69% | 73% | 28.97% | 39.25% | 71.96% |
| Brc1ccc([C@H]2CC(c3ccccc3)=NN2c2ncc(Br)cn2)cc1 | 65.4% | 79.6% | 93.4% | 86.8% | 62.1% | 47.6% | 64% | 68% | 74% | 74% | 78% | 76% | 25.76% | 62.01% | 59.39% |
| Clc1ccc([C@H]2CC(c3ccc(Br)cc3)=NN2c2ncc(Br)cn2)cc1 | 56.8% | 68.2% | 78.9% | 66.3% | 38.9% | 40.2% | – | – | – | – | – | – | – | – | – |
| CC(C)=CCN1CC[C@@]2(C)c3cc(O)ccc3C[C@@H]1[C@@H]2C (relative stereo) | – | – | – | – | – | – | – | – | – | – | – | – | 25.7% | 45.79% | 67.28% |
| Cc1ccc([C@H]2CC(c3ccc(Br)cc3)=NN2c2ncc(Br)cn2)cc1 | 55.3% | 66.3% | 69.3% | 71.5% | 50.2% | 33.7% | – | – | – | – | – | – | – | – | – |
